Experimental findings from ChEMBL document CHEMBL4043283, “Discovery and Preclinical Development of IIIM-290, an Orally Active Potent Cyclin-Dependent Kinase Inhibitor” (J Med Chem, 2018) are described below.

Assay [1] has as its system PC-3. Description: Growth inhibition of human PC3 cells at 10 uM after 48 hrs by MTT assay relative to control. Particulars: PC-3, 48 h, read-out: GI. Format: functional. In short, it runs like this:
(§1)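 Single-concentration primary screen at 10 μM by MTT assay. Cells were NCI-sourced cancer lines grown in appropriate medium at 37 °C, 95% humidity, 5% CO2. Growth inhibition is expressed relative to control.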
On the technique in general: Tetrazolium assays rely on reduction of a dye to a coloured formazan, in cell work by metabolically active cells.

The subject of assay [2] is MIA PaCa-2. Description: Growth inhibition of human MIAPaCa2 cells at 10 uM after 48 hrs by MTT assay relative to control. It counts as functional. As to conditions: MIA PaCa-2, 48 h, read-out: GI. The procedure, abridged:
as §1

Assay [3] deals with HL-60. The assay is described as follows: Growth inhibition of human HL60 cells at 10 uM after 48 hrs by MTT assay relative to control. Particulars: HL-60, 48 h, read-out: GI. It counts as functional. The procedure, abridged: as §1
The test system of assay [4] is MCF7. Description: Growth inhibition of human MCF7 cells at 10 uM after 48 hrs by MTT assay relative to control. Format: functional. Particulars: MCF7, 48 h, read-out: GI. In short, it runs like this:
as §1

For assay [5], the system named is Caco-2. The assay is described as follows: Growth inhibition of human Caco2 cells at 10 uM after 48 hrs by MTT assay relative to control. Format: functional. Particulars: Caco-2, 48 h, read-out: GI. In short, it runs like this: as §1
Assay [6] concerns the target CDK2/Cyclin A2 (Homo sapiens) (UniProt P24941+P20248). Description: Inhibition of CDK2/cyclin A (unknown origin) at 0.5 uM using histone H1 as substrate after 30 mins in presence of [33P]-gamma-ATP by filter binding assay relative to control. It counts as protein-complex assay.
The target in assay [7] is CDK9/cyclin T1 (Homo sapiens) (UniProt O60563+P50750). The assay is described as follows: Inhibition of CDK9/cyclin T1 (unknown origin) at 0.5 uM using YSPTSPSYSPTSPSYSPTSPKKK as substrate after 30 mins in presence of [33P]-gamma-ATP by filter binding assay relative to control. Format: protein-complex assay.

Usually inhibition stands for the percentage by which the read-out fell short of the control. As to `Cc1cc(=O)c2c(O)cc(OCc3ccco3)c([C@H]3CCN(C)C[C@H]3O)c2o1`, the inhibition of growth at 10 µM in assay [1] was 14%; in assay [2], 7%; in assay [3], 32%; in assay [4], 6%; in assay [5], 17%. Further, the inhibition in assay [6] is 7%; in assay [7], 8%.
Turning to `Cc1cc(=O)c2c(O)c(CN(C)CC(=O)O)c(O)c([C@H]3CCN(C)C[C@H]3O)c2o1`, the inhibition of growth at 10 µM is 20% in assay [1]; 16% in assay [2]; 23% in assay [3]; 27% in assay [4]; 18% in assay [5]. Also, the inhibition in assay [6] and in assay [7] was 0% each time.
Consider `Cc1oc2c([C@H]3CCN(C)C[C@H]3O)c(O)cc(O)c2c(=O)c1C(O)c1cccc(Cl)c1Cl` (some centres undefined), for which the inhibition of growth at 10 µM stood at 20% in assay [1]; 2% in assay [2]; 12% in assay [3]; 7% in assay [4]; 3% in assay [5]. Moreover, the inhibition in assay [6] and in assay [7] was 0% throughout.
As to `Cc1cc(=O)c2c(O)c(CN3CCC(c4ccccc4)CC3)c(O)c([C@H]3CCN(C)C[C@H]3O)c2o1`, the inhibition of growth at 10 µM in assay [1] came out at 22%; in assay [2], 16%; in assay [3], 26%; in assay [4] it was 23%; in assay [5] it was 21%. Also, the figures for the inhibition in assay [6] and in assay [7] were 0% and 6%, respectively.
Consider `Cc1cc(=O)c2c(O)cc(OCc3ccccc3Br)c([C@H]3CCN(C)C[C@H]3O)c2o1`, for which the inhibition of growth at 10 µM in assay [1] amounted to 32%; in assay [2] it was 30%; in assay [3], 3%; in assay [4], 45%; in assay [5], 35%. Moreover, the results for the inhibition in assay [6] and in assay [7] were 6% and 0%, respectively.
Consider `Cc1cc(=O)c2c(O)cc(OCc3ccc(Br)cc3)c([C@H]3CCN(C)C[C@H]3O)c2o1`, for which the inhibition of growth at 10 µM came out at 17% in assay [1]; 13% in assay [2]; 27% in assay [3]; 14% in assay [4]; 13% in assay [5]. Moreover, the inhibition in assay [6] and in assay [7] was 0% throughout.
Turning to `Cc1oc2c([C@H]3CCN(C)C[C@H]3O)c(O)cc(O)c2c(=O)c1C(O)c1ccc(F)c(Br)c1` (some centres undefined), the inhibition of growth at 10 µM in assay [1] turned out to be 72%; in assay [2], 9%; in assay [3], 25%; in assay [4], 14%; in assay [5], 6%. The inhibition in assay [6] and in assay [7] was 2% throughout.
With `Cc1cc(=O)c2c(O)c(CN3CC(O)CC3C(=O)O)c(O)c([C@H]3CCN(C)C[C@H]3O)c2o1` (some centres undefined), the inhibition of growth at 10 µM in assay [1] came to 0%; in assay [2], 23%; in assay [3] it was 28%; in assay [4], 25%; in assay [5], 19%. Also, the inhibition in assay [6] amounted to 10%; in assay [7] it was 8%.
Consider `Cc1cc(=O)c2c(O)c(CN3CCCCC3)c(O)c([C@H]3CCN(C)C[C@H]3O)c2o1`, for which the inhibition of growth at 10 µM in assay [1] was 14%; in assay [2], 14%; in assay [3], 32%; in assay [4], 15%; in assay [5], 22%. Also, the inhibition in assay [6] and in assay [7] was 10% each time.
As to `Cc1oc2c([C@H]3CCN(C)C[C@H]3O)c(O)cc(O)c2c(=O)c1C(O)c1ccc(F)cc1` (some centres undefined), the inhibition of growth at 10 µM in assay [1] came to 0%; in assay [2], 17%; in assay [3] it was 30%; in assay [4], 9%; in assay [5], 11%. In addition, the inhibition in assay [6] and in assay [7] was 13% in each case.
In the case of `CCOc1ccc(Br)c(C(O)c2c(C)oc3c([C@H]4CCN(C)C[C@H]4O)c(O)cc(O)c3c2=O)c1` (some centres undefined), the inhibition of growth at 10 µM in assay [1] amounted to 0%; in assay [2], 4%; in assay [3], 2%; in assay [4] it was 9%; in assay [5], 5%. The inhibition in assay [6] came out at 0%; in assay [7], 2%.
With `Cc1oc2c([C@H]3CCN(C)C[C@H]3O)c(O)cc(O)c2c(=O)c1C(O)c1c(F)cccc1Cl` (some centres undefined), the inhibition of growth at 10 µM in assay [1] came to 0%; in assay [2] it was 41%; in assay [3] it was 49%; in assay [4], 41%; in assay [5], 18%. Moreover, the inhibition in assay [6] and in assay [7] was 0% each time.
As for `Cc1cc(=O)c2c(O)c(CN3CCOCC3)c(O)c([C@H]3CCN(C)C[C@H]3O)c2o1`, the inhibition of growth at 10 µM turned out to be 21% in assay [1]; 4% in assay [2]; 8% in assay [3]; 22% in assay [4]; 11% in assay [5]. Also, the inhibition in assay [6] and in assay [7] was 0% in each case.
Regarding `Cc1oc2c([C@H]3CCN(C)C[C@H]3O)c(O)cc(O)c2c(=O)c1C(O)c1ccc([N+](=O)[O-])cc1` (some centres undefined), the inhibition of growth at 10 µM in assay [1] worked out at 24%; in assay [2], 2%; in assay [3] it was 0%; in assay [4], 4%; in assay [5], 5%. In addition, the inhibition was found to be 6% in assay [6] and 8% in assay [7].
As to `Cc1cc(=O)c2c(O)cc(OCc3ccc([N+](=O)[O-])cc3)c([C@H]3CCN(C)C[C@H]3O)c2o1`, the inhibition of growth at 10 µM in assay [1] was found to be 23%; in assay [2], 12%; in assay [3], 14%; in assay [4], 39%; in assay [5], 14%. Besides, the inhibition in assay [6] amounted to 0%; in assay [7], 5%.
Take `CCCCCCCCCC/C=C/c1c(C)oc2c([C@H]3CCN(C)C[C@H]3O)c(O)cc(O)c2c1=O`: the inhibition of growth at 10 µM amounted to 0% in assay [1]; 4% in assay [2]; 9% in assay [3]; 7% in assay [4]; 10% in assay [5]. Also, the values for the inhibition in assay [6] and in assay [7] were 5% and 11%, respectively.
With `Cc1oc2c([C@H]3CCN(C)C[C@H]3O)c(O)cc(O)c2c(=O)c1C(O)c1c(Cl)cccc1Cl` (some centres undefined), the inhibition of growth at 10 µM in assay [1] was determined as 0%; in assay [2], 0%; in assay [3] it was 14%; in assay [4], 33%; in assay [5], 24%. Also, the inhibition in assay [6] and in assay [7] was 0% each time.
